M4 antag: CHRM4 antagonism in calcium assay | P08173 | inhibition, % at 3 µM | CHO-hM4 cells, ACh EC80, Fluo-8 calcium fluorescence | 360,000 compounds, 0.73% hits;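 active means inhibition above its plate's cutoff, the mean inhibition of sample wells plus 3 SD, cut at about 27% in these data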;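 further: 0% = acetylcholine EC80 with DMSO and 100% = DMSO without agonist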
M4 ag: CHRM4 agonism in calcium assay; P08173; 360,000 compounds, 0.14% hits; activation, % at 3 µM; AID 624127; CHO-K1 hM4/Gqi5, Fluo-8 calcium fluorescence; vehicle 0%, full acetylcholine response 100%;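 active means activation above the run mean over all test wells plus 3 SD, cut at about 32% in these data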;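 further: peak over basal fluorescence ratio per well then scaled between controls; 0% = DMSO wells and 100% = acetylcholine at EC100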
M5 PAM: potentiates acetylcholine response at human M5 receptor. CHO-K1 hM5, Fluo-8 calcium, ACh EC20 PAM; 0% = ACh EC20, 100% = ACh EC100. AID 624038. 360,000 compounds, 0.3% hits. P08912. activation, % at 3 µM;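 active means activation above the run cutoff, the mean activation of all test compounds plus 3 SD, cut at about 18% in these data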
Target sequence (P08912 whole entry, looked up): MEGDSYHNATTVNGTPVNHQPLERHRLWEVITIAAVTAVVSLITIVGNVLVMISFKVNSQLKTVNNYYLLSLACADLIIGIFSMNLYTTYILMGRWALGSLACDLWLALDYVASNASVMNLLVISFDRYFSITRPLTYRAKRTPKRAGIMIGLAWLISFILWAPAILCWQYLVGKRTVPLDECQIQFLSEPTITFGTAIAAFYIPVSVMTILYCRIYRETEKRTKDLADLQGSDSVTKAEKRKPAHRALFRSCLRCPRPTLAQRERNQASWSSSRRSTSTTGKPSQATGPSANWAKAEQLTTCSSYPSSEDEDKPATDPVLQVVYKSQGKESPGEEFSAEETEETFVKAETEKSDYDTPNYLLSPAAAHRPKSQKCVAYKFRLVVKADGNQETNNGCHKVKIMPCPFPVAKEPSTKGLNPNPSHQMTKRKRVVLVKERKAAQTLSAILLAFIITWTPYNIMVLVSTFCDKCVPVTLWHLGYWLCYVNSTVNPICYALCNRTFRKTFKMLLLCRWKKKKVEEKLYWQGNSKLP
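Assay system – human M5 receptor in CHO-K1 cells · Read-out – % activation, ACh-normalized · Technique – Fluo-8 calcium fluorescence · Dosing – single-point, 3 µM nominal · Incubation – Fluo-8 loading 80 min at 37 °C plus 30 min room temperature · Repeats – singlicate, one well per test compound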
M5 antag: CHRM5 antagonism in calcium assay; CHO-hM5 cells, Fluo-8 calcium fluorescence, ACh EC80; AID 624040; P08912; 360,000 compounds, 0.59% hits; inhibition, % at 3 µM;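 active means inhibition above a per-plate cutoff, the mean of that plate's test compounds plus 3 SD, cut at about 27% in these data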;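 further: 0% = acetylcholine EC80 with DMSO and 100% = DMSO without agonist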
CHRM5 agonist: CHRM5 agonism in calcium assay | 360,000 compounds, 0.19% hits | CHO-K1 hM5 cells, Fluo-8 calcium fluorescence; 0% DMSO wells, 100% maximal acetylcholine response | activation, % at 3 µM;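 active means activation above the run's mean over test compounds plus 3 SD, cut at about 23% in these data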;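 further: signal is peak over basal fluorescence ratio across the kinetic read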
CHRM4 PAM: positive allosteric modulators of human muscarinic M4 receptor; 360,000 compounds, 0.4% hits; activation, % at 3 µM; CHO-K1 hM4/Gqi5, Fluo-8 calcium fluorescence, ACh EC20; 0% = ACh EC20, 100% = maximal ACh; P08173;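 active means activation above its plate's cutoff, the mean activation of sample wells plus 3 SD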
Active calls of the source: *. In the library only some 1.8% were active in any assay of this set; here they are far more common.

SMILES | M4 antag | M4 ag | M5 PAM | M5 antag | CHRM5 agonist | CHRM4 PAM
FC(F)(F)c1ccccc1Cc1c(-c2ccc(Cl)cc2)nc2c3ccccc3ccn12 | 1 | 1 | -6 | -2 | 2 | 3
O=C(Nc1ccc(-c2ccco2)cc1)C1CCCN(Cc2ccco2)C1 (stereo not given) | 9 | 2 | -4 | 5 | -2 | -1
COc1cccc(NC(=O)CN(C)C(=O)Cn2cnc3ccccc3c2=O)c1 | -10 | 1 | -33 | 100* | -8 | 11
CC(=O)OC[C@]1(OC(C)=O)C[C@@]23CC[C@H]4[C@@](C)(CCC[C@@]4(C)C(=O)O)[C@@H]2CC[C@@H]1C3 | -1 | 1 | -2 | 7 | -1 | 2
C(=C\c1ccccc1)/CN1CCN(C(c2cccs2)c2nnnn2Cc2ccccc2)CC1 (stereo not given) | -8 | 8 | -20 | 10 | -7 | -14
S=c1[nH]nc(CN2CCCCC2)n1Cc1ccccc1 | 31* | 0 | -33 | 6 | -18 | -27
CCc1nc2ccc(C(=O)N(CC)CCN(C)C)cn2c1N(C)CCCc1ccccc1 | 27* | 1 | -11 | 4 | -2 | -15
COC(=O)CCc1c(C)[nH]c(=S)[nH]c1=O | -3 | 1 | 11 | -14 | 0 | 8
O=[N+]([O-])c1ccccc1/C=N/NC1=NCCN1 | -10 | 1 | 19* | -9 | 0 | 11
CCCCCCCCCCC[N+](C)(C)CC/C=C1/c2ccccc2Sc2ccc(Cl)cc21 | 52* | 1 | -18 | 82* | -8 | -19
CC(C)(C)N1C(=O)c2ccccc2NC(=O)N1Cc1ccc(Br)cc1 | -9 | 0 | 0 | -5 | -13 | 1
CCn1nc(C)c(CNC(=O)C2CCC(=O)N(Cc3ccc(Cl)cc3)C2)c1C (stereo not given) | 3 | 0 | 1 | 3 | -5 | 1
COC(=O)c1cnc(Oc2c(Cl)cc(N)cc2Cl)cc1C(F)(F)F | -5 | 0 | 19* | -17 | 4 | 7
Cc1ccc(Oc2ccc(C(F)(F)F)cc2[N+](=O)[O-])c([N+](=O)[O-])n1 | -2 | 0 | 12 | 0 | -2 | 1
COC(=O)C12OCC34C(CC5C(C)=C(O)C(=O)CC5(C)C3C(O)C1O)OC(=O)C(OC(=O)C=C(C)C)C24 (stereo not given) | -11 | 0 | 6 | -1 | 5 | 1
CC(C)CNCC(=O)N1c2ccccc2Sc2ccccc21 | 52* | 2 | -50 | 74* | -14 | -16
CCOC(=O)c1cnc2c(C)cccc2c1Nc1cccc(C(=O)O)c1 | 30* | 2 | -4 | 8 | -4 | 14
C=CCNC(=S)Nc1ccccc1-c1nnc2n1CCCCC2 | 4 | 1 | -16 | 30* | -9 | -16
Fc1ccc(Nc2nc(-c3ccncc3)nc3ccccc23)cc1 | 2 | 2 | 3 | 4 | 2 | 24*
CC(=O)NCCC(=O)Nc1nc(-c2c[nH]c3ccccc23)cs1 | -20 | 1 | 1 | -6 | -1 | 16*
O=C(NN=C1CCCC1)c1sc2ccccc2c1Cl | -6 | 1 | -1 | 11 | 3 | 9
CC(=O)c1cccc(NC(=O)c2cc(S(=O)(=O)N3CCOCC3)cs2)c1 | 10 | 3 | 1 | 6 | -2 | 0
CC(OC(=O)Cc1c[nH]c2ccccc12)C(=O)c1ccccc1 (stereo not given) | -3 | 3 | -1 | 4 | 1 | 4
Cc1ccc(Nc2nc(NCc3ccccc3)nc3ccsc23)c(C)c1 | 57* | 39* | -23 | 32* | 12 | -15
COc1ccccc1OCCNC(=O)CNC(=O)c1ccc(C(C)(C)C)cc1 | -16 | 1 | 6 | 10 | -4 | 16
CC(C)NC(=O)NC(=O)CSc1ccc(S(=O)(=O)N2CCOCC2)cn1 | -9 | 1 | -4 | 3 | -2 | 21*
COc1ccc(C(=O)Nc2ccccc2C(=O)NCCN2CCOCC2)cc1OC | 4 | 4 | -2 | 5 | -4 | -1
O=C1CCN(Cc2ccccc2)S(=O)(=O)c2c(F)cc(F)cc21 | 7 | 2 | 4 | 2 | 0 | -3
Cc1cc(Cl)c2oc(C(=O)N(C)CC3CCOCC3)c(C)c2c1 | 1 | 9 | -6 | 9 | -4 | -13

Screening data from PubChem.
